The structures appear in SMILES notation. Active and inactive are the calls of the source. The rule behind the calls is not given here. A value given as a limit tells only on which side of the number the result lay.

One may read the IC50 as the midpoint of a concentration-inhibition curve. A high value points to weaker potency in that assay.

Assay [1] has as its system SGC-7901. Briefly: Cytotoxicity against human SGC7901 cells after 48 hrs by MTT assay. As to conditions: SGC-7901, 48 h. In kind it is functional, cell-based. In a few lines: (§1)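 Cells at 5–10 × 10³/well grown overnight in RPMI-1640, then exposed in triplicate to a concentration series for 48 h. MTT (1 mg/mL) added for the final 4 h, formazan dissolved in DMSO, read at 570 nm against 595 nm reference. Untreated cells served as negative control, 1% Triton-treated cells as positive control. Inhibition calculated relative to negative-control OD. IC50 taken as concentration giving 50% growth inhibition.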
For orientation: Tetrazolium dyes change colour on reduction, which living cells bring about.

Assay [2] concerns U-251. Briefly: Cytotoxicity against human U251 cells after 48 hrs by MTT assay. In kind it is functional, cell-based. Conditions: U-251, 48 h. In a few lines:
as §1

The test system of assay [3] is MDA-MB-231. Briefly: Cytotoxicity against human MDA-MB-231 cells after 48 hrs by MTT assay. In kind it is functional, cell-based. As to conditions: MDA-MB-231, 48 h. In a few lines:
as §1

Assay [4] can be described thus: Cytotoxicity against human U87 cells after 48 hrs by MTT assay. In kind it is functional, cell-based, U-87MG ATCC. Conditions: U-87 MG. The gist of the method:
as §1

Assay [5] has as its system MCF7. Briefly: Cytotoxicity against human MCF7 cells after 48 hrs by MTT assay. As to conditions: MCF7, 48 h. In kind it is functional, cell-based. In a few lines:
as §1

For assay [6], the system named is MDA-MB-231. Briefly: Inhibition of Ras activation in human MDA-MB-231 cells assessed as reduction in phosphorylated Akt levels at 5 uM after 8 hrs by Western blot. In kind it is cell-based. The gist of the method:
(§2)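 MDA-MB-231 cells at 1.5 × 10⁵/mL exposed to 1 or 5 µM compound or vehicle for 8 h, then harvested and lysed. Lysates resolved by SDS–PAGE and immunoblotted with antibodies to phospho-Akt (Ser473), phospho-ERK (Thr202/Tyr204), phospho-Raf (Ser259), total Akt, total ERK and β-actin. Detection by HRP-conjugated secondary antibodies and enhanced chemiluminescence. Blots representative of two experiments.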

The test system of assay [7] is MDA-MB-231. Briefly: Inhibition of Ras activation in human MDA-MB-231 cells assessed as reduction in phosphorylated Raf levels at 5 uM after 8 hrs by Western blot. In kind it is cell-based. The gist of the method: as §2
On the technique in general: Immunoblotting shows a protein as a band on a membrane.

In assay [8] the test system is MDA-MB-231. The assay can be described thus: Inhibition of Ras activation in human MDA-MB-231 cells assessed as reduction in phosphorylated ERK levels at 5 uM after 8 hrs by Western blot. In kind it is cell-based. The gist of the method:
as §2

Assay [9] relates to MCF7. Briefly: Induction of NO production in human MCF7 cells at 100 uM after 30 to 300 mins by Griess assay. In kind it is functional, cell-based. The gist of the method:
(§3)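 Cells treated with compound at 100 µM. Nitrate/nitrite in cell lysates measured by Griess reaction at 540 nm over 30–300 min and quantified from a sodium nitrate standard curve. Diluent-treated cells gave background. Reported values are means of two experiments at 240 min post-treatment.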
Background: The Griess reaction detects nitrite, a stable product of nitric oxide.

Assay [10] relates to MDA-MB-231. Briefly: Induction of NO production in human MDA-MB-231 cells at 100 uM after 30 to 300 mins by Griess assay. In kind it is functional, cell-based. The gist of the method: as §3
The test system of assay [11] is MDA-MB-231. Briefly: Induction of NO production in human MDA-MB-231 cells at 100 uM after 30 to 300 mins by Griess assay in presence of hemoglobin. In kind it is functional, cell-based. The gist of the method: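 MDA-MB-231 cells (5 × 10⁶/well) were treated in triplicate with 100 µM compound […], harvested and lysed. Lysates were mixed with Griess reagent for 30–300 min and absorbance read at 540 nm. Nitrate/nitrite was quantified against a sodium nitrate standard curve, with diluent-treated cells as background.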

Assay [12] relates to U-87MG ATCC. The assay can be described thus: Induction of NO production in human U87 cells at 100 uM after 30 to 300 mins by Griess assay. In kind it is functional, cell-based. In a few lines: as §3
In assay [13] the test system is SGC-7901. Briefly: Induction of NO production in human SGC7901 cells at 100 uM after 30 to 300 mins by Griess assay. In kind it is functional, cell-based. In a few lines: as §3
Assay [14] concerns U-251. The assay can be described thus: Induction of NO production in human U251 cells at 100 uM after 30 to 300 mins by Griess assay. In kind it is functional, cell-based. In a few lines: as §3
Assay [15] has as its system MDA-MB-231. Briefly: Cytotoxicity against human MDA-MB-231 cells after 24 hrs by MTT assay in presence of hemoglobin.

Turning to `CC(C)=CCC/C(C)=C/CC/C(C)=C/CSc1ccccc1C(=O)N[C@@H](C)C(=O)OCCCCOc1no[n+]([O-])c1S(=O)(=O)c1ccccc1`, the IC50 was 44.6 µM in assay [1]; 7.95 µM in assay [2]; greater than 50 µM in assay [3]; 26.4 µM in [4]; 8.68 µM in assay [5].
Consider `CC(C)=CCC/C(C)=C/CC/C(C)=C/CSc1ccccc1C(=O)N[C@@H](C)C(=O)OCC#CCOc1no[n+]([O-])c1S(=O)(=O)c1ccccc1`, for which the IC50 in assay [1] was 11.4 µM; in assay [2] it was 7.31 µM; in assay [3], 1.01 µM; in [4], 5.18 µM; in assay [5], 5.03 µM.
As for `O=S(=O)(c1ccccc1)c1c(OCC#CCO)no[n+]1[O-]`, half-maximal inhibition in assay [3] (IC50) was put at 6.97 µM.
With `CC(C)=CCC/C(C)=C/CC/C(C)=C/CSc1ccccc1C(=O)N[C@@H](Cc1ccccc1)C(=O)OCCOCCOc1no[n+]([O-])c1S(=O)(=O)c1ccccc1`, the IC50 in assay [1], in assay [2], in assay [3], in assay [4] and in assay [5] was greater than 50 µM throughout.
For the molecule `CC(C)=CCC/C(C)=C/CC/C(C)=C/CSc1ccccc1C(=O)O` [SALIRASIB], the IC50 in assay [1] stood at 37.7 µM; in [2], 46.9 µM; in [3], 51.2 µM; in [4], 54 µM; in assay [5], 46.8 µM. The outcome in assay [6], in assay [7] and in assay [8] was inactive.
Consider `O=S(=O)(c1ccccc1)c1c(OCCCCO)no[n+]1[O-]`, for which, in assay [3], the IC50 is 9.87 µM.
As for `CC(C)=CCC/C(C)=C/CC/C(C)=C/CSc1ccccc1C(=O)NCC(=O)OCCCCOc1no[n+]([O-])c1S(=O)(=O)c1ccccc1`, the IC50 is greater than 50 µM in [1]; 28.2 µM in assay [2]; 9.99 µM in assay [3]; greater than 50 µM in [4]; 25.1 µM in [5].
In the case of `CC(C)=CCC/C(C)=C/CC/C(C)=C/CSc1ccccc1C(=O)N1CCC[C@H]1C(=O)OCCCCOc1no[n+]([O-])c1S(=O)(=O)c1ccccc1`, the IC50 turned out to be 22.5 µM in assay [1]; 6.99 µM in assay [2]; 3.14 µM in assay [3]; 9 µM in [4]; 7.47 µM in assay [5].
With `CC(C)=CCC/C(C)=C/CC/C(C)=C/CSc1ccccc1C(=O)N[C@@H](C)C(=O)OCCOCCOc1no[n+]([O-])c1S(=O)(=O)c1ccccc1`, the IC50 turned out to be 11.3 µM in assay [1]; 8.04 µM in assay [2]; 4.21 µM in assay [3]; 18.1 µM in [4]; 7.68 µM in assay [5]. The outcome in assay [9], in assay [10], in [6], in assay [7], in [12] and in assay [8] was Active. For the same molecule, the outcome in [13] and in assay [14] was Active. Moreover, the outcome in assay [11] and in assay [15] was inactive.
For `CC(C)=CCC/C(C)=C/CC/C(C)=C/CSc1ccccc1C(=O)NCC(=O)OCC#CCOc1no[n+]([O-])c1S(=O)(=O)c1ccccc1`, the IC50 in assay [1] turned out to be 11.4 µM; in [2] it was 11.7 µM; in [3], 7.23 µM; in assay [4], 14.8 µM; in [5] it was 6.91 µM. Besides, the outcome in assay [9], in [10], in assay [12], in assay [13] and in assay [14] was Active.
For the molecule `CC(C)=CCC/C(C)=C/CC/C(C)=C/CSc1ccccc1C(=O)N1CCC[C@H]1C(=O)OC(C)CCOc1no[n+]([O-])c1S(=O)(=O)c1ccccc1` (stereo partly specified), the half-inhibitory concentration (IC50) came out at 13.9 µM in assay [1]; 7.93 µM in assay [2]; 1.54 µM in assay [3]; 8.47 µM in [4]; 6.5 µM in [5].
In the case of `CC(C)=CCC/C(C)=C/CC/C(C)=C/CSc1ccccc1C(=O)N[C@@H](Cc1ccccc1)C(=O)OC(C)CCOc1no[n+]([O-])c1S(=O)(=O)c1ccccc1` (stereo partly specified), the IC50 in assay [1], in assay [2], in [3], in [4] and in assay [5] was greater than 50 µM each time. For the same molecule, the outcome in [9], in assay [10], in [12], in assay [13] and in assay [14] was Active.
Regarding `CC(C)=CCC/C(C)=C/CC/C(C)=C/CSc1ccccc1C(=O)NCC(=O)OCCOCCOc1no[n+]([O-])c1S(=O)(=O)c1ccccc1`, the IC50 in [1] is 19.5 µM; in assay [2], 8.58 µM; in assay [3] it was 2.41 µM; in assay [4], 7.34 µM; in assay [5] it was 6.59 µM. Besides, the result in assay [9], in [10], in [12], in assay [13] and in assay [14] was Active.
With `CC(C)=CCC/C(C)=C/CC/C(C)=C/CSc1ccccc1C(=O)N1CCC[C@H]1C(=O)OCCOCCOc1no[n+]([O-])c1S(=O)(=O)c1ccccc1`, the IC50 in assay [1] turned out to be 7.86 µM; in assay [2], 4.83 µM; in assay [3], 3.16 µM; in assay [4] it was 12.9 µM; in assay [5] it was 8.77 µM. Moreover, the result in [9], in assay [10], in assay [12], in [13] and in assay [14] was Active.
For the molecule `CNC(=O)c1cc(Oc2ccc(NC(=O)Nc3ccc(Cl)c(C(F)(F)F)c3)cc2)ccn1` [SORAFENIB], the half-inhibitory concentration (IC50) in assay [1] was 10.4 µM; in assay [2] it was 24.7 µM; in assay [3] it was 4.77 µM; in [4] it was 21.1 µM; in [5] it was 8.83 µM.
The like results for `CC(C)=CCC/C(C)=C/CC/C(C)=C/CSc1ccccc1C(=O)N[C@@H](Cc1ccccc1)C(=O)OCCCCOc1no[n+]([O-])c1S(=O)(=O)c1ccccc1` were, in that order, greater than 50 µM, greater than 50 µM, greater than 50 µM, greater than 50 µM and greater than 50 µM.
`O=S(=O)(c1ccccc1)c1c(OCCOCCO)no[n+]1[O-]` gave an IC50 in assay [3] of 20.5 µM.
Consider `CC(C)=CCC/C(C)=C/CC/C(C)=C/CSc1ccccc1C(=O)N[C@@H](C)C(=O)OC(C)CCOc1no[n+]([O-])c1S(=O)(=O)c1ccccc1` (stereo partly specified), for which the IC50 in [1] was greater than 50 µM; in assay [2] it was 15.3 µM; in assay [3], 5.05 µM; in assay [4] it was 20.4 µM; in [5], 11.1 µM.
On to `CC(C)=CCC/C(C)=C/CC/C(C)=C/CSc1ccccc1C(=O)N[C@@H](Cc1ccccc1)C(=O)OCC#CCOc1no[n+]([O-])c1S(=O)(=O)c1ccccc1`, for which the IC50 in assay [1], in assay [2], in assay [3], in assay [4] and in assay [5] was greater than 50 µM throughout.
On to `CC(C)=CCC/C(C)=C/CC/C(C)=C/CSc1ccccc1C(=O)NCC(=O)OC(C)CCOc1no[n+]([O-])c1S(=O)(=O)c1ccccc1` (stereo unspecified), for which the IC50 in [1] amounted to 11.9 µM; in assay [2], 10.8 µM; in assay [3], 7.26 µM; in [4] it was 15.3 µM; in [5], 9.11 µM.

The record behind these values is ChEMBL document CHEMBL1157810, “Synthesis and evaluation of nitric oxide-releasing derivatives of farnesylthiosalicylic acid as anti-tumor agents” (Bioorg Med Chem, 2010).
